Source: ChEMBL document CHEMBL3804821, “Design and synthesis of some novel 4-Chloro-N-(4-(1-(2-(2-cyanoacetyl)hydrazono)ethyl)phenyl) benzenesulfonamide derivatives as anticancer and radiosensitizing agents” (Eur J Med Chem, 2016)

Key:
HepG2 [1] = experiment: Cytotoxicity against human HepG2 cells assessed as surviving fraction at 25 uM after 48 hrs by SRB assay relative to control; format: functional
How it was run: (§1)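 Cells seeded at 10^4/well and allowed to attach for 24 h. Compounds dissolved in DMSO, diluted with saline, and added at 12.5, 25, 50 and 100 µM in triplicate wells. Exposure 48 h, 37 °C, 5% CO2. Cells then TCA-fixed and stained 30 min with 0.4% SRB in 1% acetic acid, washed four times with 1% acetic acid, and dye recovered in Tris-EDTA. Absorbance read and surviving fraction plotted against concentration to obtain IC50.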

HepG2 [2] = experiment: Cytotoxicity against human HepG2 cells assessed as surviving fraction at 12.5 uM after 48 hrs by SRB assay relative to control; format: functional; how it was run: as §1
HepG2 [3] = experiment: Cytotoxicity against human HepG2 cells assessed as cell viability after 48 hrs by SRB assay; format: functional, cell-based; conditions: HepG2, 48 h; how it was run: as §1
HepG2 [4] = experiment: Cytotoxicity against human HepG2 cells assessed as surviving fraction at 100 uM after 48 hrs by SRB assay relative to control; format: functional; how it was run: as §1
HepG2 [5] = experiment: Cytotoxicity against human HepG2 cells assessed as surviving fraction at 50 uM after 48 hrs by SRB assay relative to control; format: functional; how it was run: as §1
HepG2 [6] = experiment: Cytotoxicity against human HepG2 cells assessed as cell viability treated for 2 hrs followed by gamma irradiation of 8 Gy with dosage rate of 0.758 rad/sec for 17.73 mins measured after 48 hrs by SRB assay; format: functional, cell-based; conditions: HepG2, light or radiation study
How it was run: (§2)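 Cells seeded at 10^4/well for 24 h, then given compound at 12.5, 25, 50 or 100 µM. After 2 h, a single 8 Gy γ-ray dose was delivered (0.758 rad/sec, 17.73 min). Cells fixed 48 h after irradiation and stained with 0.4% SRB in 1% acetic acid, read at 570 nm. Surviving fraction reported as mean ± standard error and analysed by 1-way ANOVA; IC50 taken from the survival curve.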

HepG2 [7] = experiment: Cytotoxicity against human HepG2 cells assessed as surviving fraction at 100 uM treated for 2 hrs followed by gamma irradiation of 8 Gy with dosage rate of 0.758 rad/sec for 17.73 mins measured after 48 hrs by SRB assay relative to control; format: functional; how it was run: as §2
HepG2 [8] = experiment: Cytotoxicity against human HepG2 cells assessed as surviving fraction at 12.5 uM treated for 2 hrs followed by gamma irradiation of 8 Gy with dosage rate of 0.758 rad/sec for 17.73 mins measured after 48 hrs by SRB assay relative to control; format: functional; how it was run: as §2
HepG2 [9] = experiment: Cytotoxicity against human HepG2 cells assessed as surviving fraction at 50 uM treated for 2 hrs followed by gamma irradiation of 8 Gy with dosage rate of 0.758 rad/sec for 17.73 mins measured after 48 hrs by SRB assay relative to control; format: functional; how it was run: as §2
HepG2 [10] = experiment: Cytotoxicity against human HepG2 cells assessed as surviving fraction at 25 uM treated for 2 hrs followed by gamma irradiation of 8 Gy with dosage rate of 0.758 rad/sec for 17.73 mins measured after 48 hrs by SRB assay relative to control; format: functional; how it was run: as §2
HepG2 [11] = experiment: Potency index, ratio of doxorubicin IC50 to compound IC50 for human HepG2 cells; format: functional

SMILES | Ratio (HepG2 [1]) | Ratio (HepG2 [2]) | IC50 (HepG2 [3]) [µM] | Ratio (HepG2 [4]) | Ratio (HepG2 [5]) | IC50 (HepG2 [6]) [µM] | Ratio (HepG2 [7]) | Ratio (HepG2 [8]) | Ratio (HepG2 [9]) | Ratio (HepG2 [10]) | Ratio IC50 (HepG2 [11])
CCOC(=O)c1c(-c2ccc(N(C)C)cc2)c(C#N)c(=O)n(/N=C(\C)c2ccc(NS(=O)(=O)c3ccc(Cl)cc3)cc2)c1N | 0.432 | 0.653 | 21 | 0.196 | 0.396 |  |  |  |  |  | 
CCOC(=O)c1c(-c2ccco2)c(C#N)c(=O)n(/N=C(\C)c2ccc(NS(=O)(=O)c3ccc(Cl)cc3)cc2)c1N | 0.367 | 0.413 | 10.3 | 0.342 | 0.37 | 8.8 | 0.1 | 0.32 | 0.1 | 0.22 | 
CCOC(=O)c1c(-c2ccc(Cl)cc2)c(C#N)c(=O)n(/N=C(\C)c2ccc(NS(=O)(=O)c3ccc(Cl)cc3)cc2)c1N | 0.463 | 0.555 | 20.2 | 0.314 | 0.394 |  |  |  |  |  | 
CCOC(=O)c1c(-c2ccccc2)c(C#N)c(=O)n(/N=C(\C)c2ccc(NS(=O)(=O)c3ccc(Cl)cc3)cc2)c1N | 0.287 | 0.617 | 16.8 | 0.179 | 0.212 |  |  |  |  |  | 
CCOC(=O)c1c(-c2ccc3c(c2)OCO3)c(C#N)c(=O)n(/N=C(\C)c2ccc(NS(=O)(=O)c3ccc(Cl)cc3)cc2)c1N | 0.606 | 0.691 | 37 | 0.134 | 0.373 |  |  |  |  |  | 
C/C(=N\NC(=O)C(C#N)C(=S)S)c1ccc(NS(=O)(=O)c2ccc(Cl)cc2)cc1 (stereo not given) | 0.448 | 0.542 | 17.5 | 0.248 | 0.387 |  |  |  |  |  | 
CCOC(=O)c1c(-c2cccc([N+](=O)[O-])c2)c(C#N)c(=O)n(/N=C(\C)c2ccc(NS(=O)(=O)c3ccc(Cl)cc3)cc2)c1N | 0.524 | 0.661 | 29.7 | 0.298 | 0.381 |  |  |  |  |  | 
CCOC(=O)c1c(-c2ccc(OC)cc2)c(C#N)c(=O)n(/N=C(\C)c2ccc(NS(=O)(=O)c3ccc(Cl)cc3)cc2)c1N | 0.637 | 0.651 | 61.7 | 0.147 | 0.613 |  |  |  |  |  | 
CCOC(=O)c1c(/C=C/c2ccccc2)c(C#N)c(=O)n(/N=C(\C)c2ccc(NS(=O)(=O)c3ccc(Cl)cc3)cc2)c1N | 0.336 | 0.414 | 10.7 | 0.114 | 0.275 |  |  |  |  |  | 
CSC(SC)=C(C#N)C(=O)N/N=C(\C)c1ccc(NS(=O)(=O)c2ccc(Cl)cc2)cc1 | 0.44 | 0.579 | 19.4 | 0.266 | 0.329 |  |  |  |  |  | 
CCOC(=O)c1c(-c2ccccc2OC)c(C#N)c(=O)n(/N=C(\C)c2ccc(NS(=O)(=O)c3ccc(Cl)cc3)cc2)c1N | 0.129 | 0.489 | 11.4 | 0.087 | 0.105 |  |  |  |  |  | 
CCOC(=O)c1c(-c2ccccc2Cl)c(C#N)c(=O)n(/N=C(\C)c2ccc(NS(=O)(=O)c3ccc(Cl)cc3)cc2)c1N | 0.545 | 0.488 | 11.4 | 0.192 | 0.342 |  |  |  |  |  | 
C/C(=N\NC(=O)CC#N)c1ccc(NS(=O)(=O)c2ccc(Cl)cc2)cc1 | 0.159 | 0.18 | 8 | 0.064 | 0.078 | 6.5 | 0.11 | 0.26 | 0.12 | 0.25 | 4
CCOC(=O)c1c(-c2ccc([N+](=O)[O-])cc2)c(C#N)c(=O)n(/N=C(\C)c2ccc(NS(=O)(=O)c3ccc(Cl)cc3)cc2)c1N | 0.586 | 0.713 | 41.1 | 0.212 | 0.483 |  |  |  |  |  | 
CCO/C=C(\C#N)C(=O)N/N=C(\C)c1ccc(NS(=O)(=O)c2ccc(Cl)cc2)cc1 | 0.406 | 0.556 | 16.8 | 0.222 | 0.228 |  |  |  |  |  | 
CCOC(=O)c1c(-c2ccc(C)cc2)c(C#N)c(=O)n(/N=C(\C)c2ccc(NS(=O)(=O)c3ccc(Cl)cc3)cc2)c1N | 0.25 | 0.264 | 8.38 | 0.107 | 0.214 | 7.3 | 0.11 | 0.18 | 0.12 | 0.15 | 
C/C(=N\NC(=O)/C(C#N)=C/N(C)C)c1ccc(NS(=O)(=O)c2ccc(Cl)cc2)cc1 | 0.386 | 0.642 | 19.4 | 0.281 | 0.311 |  |  |  |  |  | 
COc1cccc2c1C(=O)c1c(O)c3c(c(O)c1C2=O)C[C@@](O)(C(=O)CO)C[C@@H]3O[C@H]1C[C@H](N)[C@H](O)[C@H](C)O1 [DOXORUBICIN] | 0.48 | 0.551 |  | 0.13 | 0.139 |  |  |  |  |  | 
